Published values pooled from the literature.
Each line is one published result; the experiments were not run side by side.
Target: D(2) dopamine receptor (DRD2, Homo sapiens, UniProt P14416)

c1cncc(OC[C@@H]2CN(CCN3CCc4ccccc43)CCO2)c1 — inhibition (ligand displacement; radioligand; 10 µM): 20.9%
O=C(CN1CCN(c2ccc(F)cc2)CC1)Nc1cc(Cl)cc(Cl)c1 — inhibition (enzyme activity; inhibitor; 10 µM): 13.6%
CC(=O)C1=C(C)N(c2cccc(C(F)(F)F)c2)C(=O)N[C@H]1c1ccc(C#N)nc1 — inhibition (ligand displacement; 10 µM): -1.53%
CC(=O)Nc1ccc(N2CC(O)=C(c3nc4ccccc4[nH]3)C2=N)cc1 — inhibition (enzyme activity; inhibitor; 10 µM): 17.1%
Cn1nc(C(=O)NCc2ccc(C(=O)O)cc2)cc1-c1ccc2[nH]ccc2c1 — inhibition (ligand displacement; 10 µM): -14.4%
O=C(NCCN1CCN(C(=O)c2ccccc2)CC1)C(=O)Nc1ccccc1 — inhibition (enzyme activity; inhibitor; 10 µM): 6.4%
CC(=O)Nc1c(C(C)=O)c(=O)n(C)c2nc(-c3ccc(Cl)cc3Cl)c(-c3ccc(Cl)cc3)cc12 — inhibition (cell-free assay; 10 µM): 5.73%
CCOc1ccc(CNCC(O)c2ccccc2)cc1Br (stereo not shown) — inhibition (enzyme activity; inhibitor; 10 µM): 36.2%
Cc1cc(Nc2nccc(C)n2)cc(-c2cnc([C@@]3(O)CC[C@H](C(=O)O)C(C)(C)C3)s2)c1 — inhibition (ligand displacement; 10 µM): -3.52%
FC(F)(F)c1cccc(-c2ccc(CNCCCN3CCOCC3)o2)c1 — inhibition (enzyme activity; inhibitor; 10 µM): 48.3%
O=C(CCCN1CCC(O)(c2ccc(Br)cc2)CC1)c1ccc(F)cc1 — koff (binding): 0.00742 s⁻¹
Clc1cncc(OC[C@H]2CN(CCN3CCc4ccccc43)CCO2)c1 — inhibition (ligand displacement; radioligand; 10 µM): 37.8%
CN1CCN(C(=O)C(C)(C)c2ccc(C(=O)Nc3cn4cc(-c5cc(C(C)(C)C)cc(C(C)(C)C)c5)ccc4n3)cc2)CC1 — inhibition (ligand displacement; 10 µM): 57.5%
Cc1ccc(OC[C@H]2CN(CCN3CCc4ccccc43)CCO2)cn1 — inhibition (ligand displacement; radioligand; 10 µM): 16.2%
C[C@H](c1ccnc(Nc2nc3ccc(-c4cc(N(C)C)ncn4)cc3[nH]2)c1)N1CCN(C(=O)CC(F)(F)F)CC1 — inhibition (ligand displacement; 10 µM): 5.66%
COc1ccccc1N1CCN(CCCCN2CCc3ccccc3C2=O)CC1 — inhibition (ligand displacement; radioligand; 10 µM): 97.5%
O=C(O)[C@H]1[C@H](Cn2nnc3ccccc3c2=O)CC[C@@H]1C(=O)c1ccc(OCCC2CCOCC2)cc1 — inhibition (ligand displacement; 10 µM): 30.3%
COc1cccc(OC[C@H]2CN(CCN3CCc4ccccc43)CCO2)c1 — inhibition (ligand displacement; radioligand; 10 µM): 31.5%
CC(C)c1nc2cc(OCCCCN3CCN(c4cccc5c4OCCN5)CC3)ccc2s1 — Emax (β-arrestin recruitment; agonist; HTLA): 36%
O=C1c2ccccc2CCN1CCCCN1CCN(c2ccccn2)CC1 — inhibition (ligand displacement; radioligand; 10 µM): 86.6%
NS(=O)(=O)c1ccc(CCNCc2ccc(OCc3cccs3)cc2)cc1 — inhibition (enzyme activity; inhibitor; 10 µM): 23.9%
O=C(CN1CCO[C@@H](COc2ccccn2)C1)N1CCc2ccccc21 — inhibition (ligand displacement; radioligand; 10 µM): -15.6%
CNc1nc2cc(OCCCCN3CCN(c4cccc5ccc(C)nc45)CC3)ccc2s1 — Emax (β-arrestin recruitment; agonist; HTLA): < 20%
COc1ccc2c(c1)CN(CCCN1CCN(c3ccccc3OC)CC1)C2=O — inhibition (ligand displacement; radioligand; 10 µM): 82.1%
Nc1nonc1C(=O)NCCNCc1cccc(OCc2ccccc2F)c1 — inhibition (enzyme activity; inhibitor; 10 µM): 6.52%
